KCNK3 inh = human KCNK3 channel inhibition, primary screen; O14649; AID 602410; actives 0.84% (n = 340,000); B-score at 10 µM; CHO-KCNK3 thallium flux, FluxOR fluorescence; hits give low values;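 active means B-score under library mean minus 4 SD, starting fluorescence ratio at most library mean plus 5 SD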;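 further: more negative B-score means stronger inhibition of thallium flux through KCNK3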
KCNQ1 act = human KCNQ1 channel potentiation or activation | B-score at 10 µM | actives 0.35% (n = 310,000) | AID 2648 | CHO-K1 KCNQ1, thallium flux FluxOR fluorescence; hits give high values;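 active means fluorescence ratio B-score, a plate-corrected score, at least three library SD, with initial intensity B-score within 5 SD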
Target sequence (P51787 whole entry, looked up): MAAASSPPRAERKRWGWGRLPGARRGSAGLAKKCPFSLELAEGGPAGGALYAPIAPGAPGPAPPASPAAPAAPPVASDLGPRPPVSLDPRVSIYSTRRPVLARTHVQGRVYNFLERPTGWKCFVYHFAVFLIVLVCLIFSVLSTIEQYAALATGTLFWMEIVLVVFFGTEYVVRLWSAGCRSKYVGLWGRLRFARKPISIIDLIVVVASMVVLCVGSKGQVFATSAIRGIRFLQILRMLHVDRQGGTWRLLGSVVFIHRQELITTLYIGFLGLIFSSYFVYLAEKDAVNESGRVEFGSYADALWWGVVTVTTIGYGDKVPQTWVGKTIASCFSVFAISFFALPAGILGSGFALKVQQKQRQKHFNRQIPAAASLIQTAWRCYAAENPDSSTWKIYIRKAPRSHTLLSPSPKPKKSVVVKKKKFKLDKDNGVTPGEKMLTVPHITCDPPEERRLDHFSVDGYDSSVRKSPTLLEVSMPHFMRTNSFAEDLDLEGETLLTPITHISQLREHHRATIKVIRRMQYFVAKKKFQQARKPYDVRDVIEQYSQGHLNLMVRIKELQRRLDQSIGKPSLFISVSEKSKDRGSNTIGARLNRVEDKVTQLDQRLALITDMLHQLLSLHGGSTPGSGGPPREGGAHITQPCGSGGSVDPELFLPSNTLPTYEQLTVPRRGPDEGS
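Assay system: CHO-K1 cells stably expressing KCNQ1; Medium: assay buffer with matched DMSO; Also added: K+/Tl+ depolarizing stimulus; Dosing: single dose; Timing: dye 90 min, compound 20 min, room temperature; Measured by: kinetic FluxOR thallium fluorescence, 10-s 1-Hz baseline, 110-s post-stimulus read; Read-out: peak-minus-minimum fluorescence over initial fluorescence, negative-control normalized, B-scored.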
hERG protect = shields human hERG channel from block by proarrhythmic agents; activation (rescue from dofetilide block), less the hit threshold, % at 10 µM; CHO-hERG, FluxOR thallium flux, dofetilide IC70 present; actives 0.51% (n = 310,000); Q12809; AID 1511;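 active means activation above the mean of controls blocked by dofetilide plus 5 SD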;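 further: thallium influx through hERG after potassium depolarization seen as dye fluorescence rise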
KCNQ1 inh = human KCNQ1 channel inhibition; P51787; B-score at 10 µM; actives 1.3% (n = 310,000); CHO-K1 KCNQ1, FluxOR thallium flux fluorescence; hits give high values;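 active means compounds whose thallium flux B-score, printed positive for inhibition, exceeds three library SD while starting fluorescence stays within three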;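 further: channel opened by potassium depolarization with thallium stimulus after 20 min compound exposure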
KCNK9 block = blocks the human KCNK9 two-pore domain potassium channel; Q9NPC2; HEK293 KCNK9, FluxOR thallium flux fluorescence; hits give low values; B-score at 10 µM; actives 1.2% (n = 310,000); AID 488922;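 active means ratio B-score over 3 SD below the library mean, with starting fluorescence within 5 SD of its mean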;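 further: negative B-score means less thallium flux so channel inhibition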
PHOSPHO1 inh = PHOSPHO1 (human) inhibition; Q8TCT1; recombinant PHOSPHO1, absorbance phosphatase assay; inhibition, % at 13.3 µM; actives 1.1% (n = 290,000); AID 1565; in the data active means inhibition above about 60%
* marks the source's active call; other numbers are inactive results. A selection: hits, their analogues and other compounds. The true share with any hit is near 4%.

What do the screens show for `C=CCn1c(O)c(/C(CC)=N/NC(=S)Nc2ccccc2)c(=O)[nH]c1=O`?
KCNK3 inh: inactive; KCNQ1 act: inactive; hERG protect: -22.6; KCNQ1 inh: inactive; KCNK9 block: inactive; PHOSPHO1 inh: 66.8*

How did CCCCc1ncc(CN2CCCC(C(=O)c3ccc(SC)cc3)C2)[nH]1 (stereo not given) do in these assays?
KCNK3 inh: inactive; KCNQ1 act: inactive; hERG protect: -25.0; KCNQ1 inh: inactive; KCNK9 block: inactive; PHOSPHO1 inh: -7.0

What do the screens show for `O=[N+]([O-])c1cc(F)c(N2CCCC2)cc1Br`?
KCNK3 inh: inactive; KCNQ1 act: inactive; hERG protect: -8.4; KCNQ1 inh: 6*; KCNK9 block: inactive; PHOSPHO1 inh: 1.4

How did OC1/C(=C/c2ccccc2C(F)(F)F)N2CCC1CC2 (stereo not given) do in these assays?
KCNK3 inh: inactive; KCNQ1 act: inactive; hERG protect: -2.2; KCNQ1 inh: inactive; KCNK9 block: inactive; PHOSPHO1 inh: 46.6

How did COc1ccc(C(=O)OC2CC[C@@]3(C)C4CCC5[C@]6(O)CC(O)[C@@]7(O)C(CN8CC(C)CCC8[C@@]7(C)O)[C@]6(O)C[C@@]53O[C@]24O)cc1OC (stereo not given in full) do in these assays?
KCNK3 inh: inactive; KCNQ1 act: inactive; hERG protect: -5.0; KCNQ1 inh: inactive; KCNK9 block: inactive; PHOSPHO1 inh: 6.3

How did O=C(CSC1c2ccccc2-c2ccccc21)N/N=C/c1ccc(C(=O)O)cc1 do in these assays?
KCNK3 inh: inactive; KCNQ1 act: inactive; hERG protect: -5.5; KCNQ1 inh: inactive; KCNK9 block: inactive; PHOSPHO1 inh: 20.5

What do the screens show for `CC12CCC(=O)C=C1CCC1C2CCC2(C)C(O)CCC12` (stereo not given)?
KCNK3 inh: inactive; PHOSPHO1 inh: -10.5

How did Cc1cc(C)n2nc(C)[n+](C)c2n1 do in these assays?
KCNK3 inh: inactive; KCNQ1 act: inactive; hERG protect: -6.1; KCNQ1 inh: inactive; KCNK9 block: inactive; PHOSPHO1 inh: 6.0

How did Cc1ccc(N2C(=O)NC(=O)C3(Cc4ccccc4N4CCN(c5ccccc5)CC43)C2=O)cc1 (stereo not given) do in these assays?
KCNK3 inh: inactive; KCNQ1 act: inactive; hERG protect: -14.2; KCNQ1 inh: inactive; KCNK9 block: inactive; PHOSPHO1 inh: 72.5*

What do the screens show for `CCC1(CC(C)C)C(=O)NC(=S)NC1=O`?
KCNK3 inh: inactive

What do the screens show for `COc1cccc(NP(=O)(Oc2ccccc2)Oc2ccccc2)c1`?
KCNK3 inh: inactive; KCNQ1 act: inactive; hERG protect: -16.8; KCNQ1 inh: inactive; KCNK9 block: inactive; PHOSPHO1 inh: -1.8

How did CCOC(=O)c1ccc(-[n+]2c(-c3ccccc3)cc(-c3ccccc3)cc2-c2ccccc2)cc1 do in these assays?
KCNK3 inh: inactive; KCNQ1 act: inactive; hERG protect: -40.7; KCNQ1 inh: 12*; KCNK9 block: inactive

Results for C(#CCN1CCOCC1)COCC#Cc1ccccc1 ?
KCNK3 inh: inactive; KCNQ1 act: inactive; hERG protect: 5.3*; KCNQ1 inh: inactive; KCNK9 block: inactive; PHOSPHO1 inh: 38.2

How did CC1CN=C(Nc2cccc3ccccc23)S1 (stereo not given) do in these assays?
KCNK3 inh: inactive; KCNQ1 act: inactive; hERG protect: -10.9; KCNQ1 inh: inactive; KCNK9 block: -8.03*; PHOSPHO1 inh: 9.4

How did Nc1ccc2nonc2c1[N+](=O)[O-] do in these assays?
KCNK3 inh: inactive; KCNQ1 act: inactive; hERG protect: -40.4; KCNQ1 inh: 11*; KCNK9 block: inactive; PHOSPHO1 inh: 2.5

What do the screens show for `CCOC(=O)c1cccc(NC(=O)c2c(O)[nH]c(=O)[nH]c2=O)c1`?
KCNK3 inh: inactive; KCNQ1 act: inactive; hERG protect: -1.1; KCNQ1 inh: inactive; KCNK9 block: inactive

How did CC1CN=C(Nc2ccccc2)S1 (stereo not given) do in these assays?
KCNK3 inh: inactive; KCNQ1 act: inactive; hERG protect: -3.9; KCNQ1 inh: inactive; KCNK9 block: inactive; PHOSPHO1 inh: -4.0

Results for O=C1NC(=O)C2(Cc3ccccc3N3CCCC32)C(=O)N1c1cccc(Cl)c1 (stereo not given) ?
KCNK3 inh: inactive; KCNQ1 act: inactive; hERG protect: -8.9; KCNQ1 inh: inactive; KCNK9 block: inactive; PHOSPHO1 inh: -6.0

How did N#CSCC(=O)N1c2ccccc2CCc2ccccc21 do in these assays?
KCNK3 inh: inactive; KCNQ1 act: inactive; hERG protect: -15.4; KCNQ1 inh: inactive; KCNK9 block: -6.88*; PHOSPHO1 inh: 0.6

What do the screens show for `Cc1noc(C)c1C(=O)N1CCC2(CC1)OCCO2`?
KCNK3 inh: inactive; KCNQ1 act: inactive; hERG protect: -4.9; KCNQ1 inh: inactive; KCNK9 block: inactive; PHOSPHO1 inh: 7.0

How did CCOc1ccccc1N=C1SCCCN1C do in these assays?
KCNK3 inh: inactive; KCNQ1 act: inactive; hERG protect: -4.6; KCNQ1 inh: inactive; KCNK9 block: inactive; PHOSPHO1 inh: 92.4*

How did CC(=O)c1cn(Cc2ccc(C#N)cc2)c2ccccc12 do in these assays?
KCNK3 inh: inactive; KCNQ1 act: inactive; hERG protect: -5.4; KCNQ1 inh: inactive; KCNK9 block: inactive; PHOSPHO1 inh: 10.2

Results for CC(=O)Nc1cc([As](=O)(O)O)ccc1O ?
KCNK3 inh: inactive; KCNQ1 act: inactive; hERG protect: -4.2; KCNQ1 inh: inactive; KCNK9 block: inactive; PHOSPHO1 inh: -11.2

Results for Cc1ccc(-c2cc(-c3ccc(C)cc3)[n+](-c3ccc(C(=O)[O-])cc3)c(-c3ccc(C)cc3)c2)cc1 ?
KCNK3 inh: inactive; KCNQ1 act: inactive; hERG protect: -47.5; KCNQ1 inh: 8*; KCNK9 block: inactive

Results for N#CC(C#N)=Cc1ccc(-c2ccccc2)o1 ?
KCNQ1 act: inactive; hERG protect: -22.3; KCNQ1 inh: 7*; KCNK9 block: inactive; PHOSPHO1 inh: 18.5

Results for CCCCn1c(=O)c(C(=O)NCCc2ccccc2)c(O)c2ccccc21 ?
KCNK3 inh: inactive; KCNQ1 act: inactive; hERG protect: -6.0; KCNQ1 inh: 7*; KCNK9 block: inactive; PHOSPHO1 inh: 39.0

Results for CN[C@H]1C[C@H]2O[C@@](C)([C@H]1OC)n1c3ccccc3c3c4c(c5c6ccccc6n2c5c31)C(=O)NC4 ?
KCNQ1 act: 18*; hERG protect: -9.7; KCNQ1 inh: inactive; KCNK9 block: inactive; PHOSPHO1 inh: -40.5

How did CCC(=O)O[C@H]1CC[C@H]2[C@@H]3CCC4=CC(=O)CC[C@]4(C)[C@H]3CC[C@]12C do in these assays?
KCNK3 inh: -8.7*

What do the screens show for `CCCCCn1c(=O)c(C(=O)Nc2ccccn2)c(O)c2ccccc21`?
KCNK3 inh: inactive; KCNQ1 act: inactive; hERG protect: -4.1; KCNQ1 inh: inactive; KCNK9 block: -7.39*; PHOSPHO1 inh: 35.6
